Values after ≈ are worked out from the molar mass of the structure shown.
Assays:
[1] = Compound was tested in vitro for loss of compound after 2 hours exposure to hepatocytes of human at 25 uM concentration; assay type: ADME, organism-based, Hepatocyte; details: read-out: Metabolism
Enterovirus [2] = assay: In vitro anti-rhinoviral activity against human rhinovirus serotypes 2,3,9,14,16,25 and 39; assay type: functional, organism-based
[3] = Compound was tested in vitro for loss of compound after 2 hours exposure to hepatocytes of dog at 25 uM concentration; assay type: ADME, organism-based, Canis lupus familiaris, Hepatocyte; details: read-out: Metabolism
[4] = target: T1, Human rhinovirus A protease (Human rhinovirus sp.) (UniProt Q4U254);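 also: inhibition of the human rhinovirus 3C protease enzyme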
T1 sequence (whole entry): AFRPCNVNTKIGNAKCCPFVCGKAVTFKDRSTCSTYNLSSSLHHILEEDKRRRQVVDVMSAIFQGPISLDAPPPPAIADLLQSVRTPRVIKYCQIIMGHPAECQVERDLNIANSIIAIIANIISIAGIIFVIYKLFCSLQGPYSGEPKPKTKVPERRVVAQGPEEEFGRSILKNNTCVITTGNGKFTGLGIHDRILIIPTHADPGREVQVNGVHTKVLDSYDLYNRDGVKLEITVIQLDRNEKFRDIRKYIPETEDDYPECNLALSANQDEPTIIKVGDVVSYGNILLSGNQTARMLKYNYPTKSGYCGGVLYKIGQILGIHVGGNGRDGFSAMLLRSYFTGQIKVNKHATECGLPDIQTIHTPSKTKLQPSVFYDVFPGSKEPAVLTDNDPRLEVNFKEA

[5] = Compound was tested in vitro for loss of compound after 30 min exposure to liver microsomes of dog at 25 uM concentration; assay type: ADME, organism-based, Canis lupus familiaris; details: read-out: Metabolism
Summary of the method: (§1)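 Pooled liver microsomes (dog, monkey or human; 1 mg/mL, 6–8 livers) with 2 mM NADPH in 100 mM potassium phosphate, pH 7.4, preincubated 1 min at 37 °C. Started with 25 μM compound, run 30 min, quenched with acetonitrile. Time-zero controls quenched before compound addition. Remaining compound by reversed-phase HPLC at 215 nm. Reported as % metabolized.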

[6] = Thermodynamic aqueous solubility was determined; assay type: physicochemical; details: buffer
Summary of the method: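 1–2 mg compound stirred in 1 mL of pH 7.0, 50 mM phosphate buffer at room temperature for 4 h. Filtered through a 0.45 μm filter. Filtrate concentration determined by HPLC against a standard of known concentration.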

[7] = Half-life upon exposure to human plasma; assay type: ADME, organism-based
Summary of the method: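 Pooled heparinized human plasma (10 donors) or 100 mM potassium phosphate pH 7.4 buffer (n = 3 each), spiked to final 25 μM compound from acetonitrile stock. Incubated at 37 °C for 1–3 h with regular sampling. Protein precipitated with acetonitrile, then LC quantification against a 0.05–40 μg/mL standard curve. Half-life by linear regression of mean concentration-time data.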

[8] = Compound was tested in vitro for loss of compound after 30 min exposure to liver microsomes of human at 25 uM concentration; assay type: ADME, organism-based; details: read-out: Metabolism; summary of the method: as §1
[9] = Compound was tested for plasma concentration in dogs 7 hours after oral administration (30 mg/kg); assay type: ADME, organism-based, Canis lupus familiaris; details: dog
Summary of the method: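 Male beagle dogs (BW ~9.3 kg, n = 3), single oral dose of 30 mg/kg. Vehicle was 80:20 propylene glycol:sterile water (15.0 mg/mL) or, in some studies, a 0.5% carboxymethyl cellulose suspension. Blood sampled up to 24 h. Plasma level at 7 h determined by LCMS. Noncompartmental analysis of individual concentration-time profiles.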

[10] = Compound was tested for human plasma protein binding; assay type: ADME, cell-free
Summary of the method: (§2)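 Ultrafiltration binding. Compound added from 1 mM and 0.1 mM stocks into heparinized dog or human plasma or pH 7.4 phosphate buffer, giving final 1 and 10 μM. Incubated 1 h at 37 °C, then centrifugal ultrafiltration. Filtrate and whole plasma quantified by LCMS with internal standard. % free = filtrate/whole plasma × 100. Three replicates per species per concentration.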

Caco-2 = details: Homo sapiens
Canis familiaris = species: Canis familiaris; assay: Compound was tested for plasma protein binding of dog; assay type: ADME, organism-based, Canis lupus familiaris; summary of the method: as §2
Enterovirus [11] = assay: In vitro antirhinoviral activity against human rhinovirus serotypes 9,14 and 25; assay type: functional, organism-based
[12] = Compound was tested for plasma concentration in CM-monkeys 7 hours after oral administration (50 mg/kg); assay type: ADME, organism-based, Macaca fascicularis; details: cynomolgus monkey
Summary of the method: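 Male CM-monkeys (BW ~3.9 kg, n = 3), single oral dose of 50 mg/kg in 80:20 propylene glycol:sterile water at 15.0 mg/mL. Blood sampled periodically up to 24 h post-dose. Plasma concentration at 7 h measured by LCMS. Parameters from noncompartmental analysis of individual concentration-time data.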

[13] = Compound was tested in vitro for loss of compound after 2 hours exposure to hepatocytes of monkey at 25 uM concentration; assay type: ADME, cell-based, Hepatocyte; details: simiiformes, read-out: Metabolism
Enterovirus [14] = assay: In vitro antirhinoviral activity mean against human rhinovirus serotypes 2, 3, 9, 14, 16 and 25
[15] = Compound was tested in vitro for loss of compound after 30 min exposure to liver microsomes of monkey at 25 uM concentration; assay type: ADME, Microsome; details: simiiformes, read-out: Metabolism; summary of the method: as §1

| Compound | EC50 (Enterovirus [2]) | K obs / 1 [4] | metabolised at 0.5 h, 25 µM [5] | solubility thermodynamic [6] | half-life [7] | metabolised at 0.5 h, 25 µM [8] | concentration at 7 h [9] | Papp (Caco-2) | also measured |
| --- | --- | --- | --- | --- | --- | --- | --- | --- | --- |
| CC[C@@H](C(=O)N[C@H](/C=C/C(=O)OCc1ccccc1)C[C@@H]1CCNC1=O)n1cccc(NC(=O)c2cc(C)on2)c1=O | 64 nM | 210000 M⁻¹ s⁻¹ | 69% | 41 µg/mL (≈ 71.2 µM) | 2.5 h | 56% | 156 nM | 11 10e-6 cm s-1 | metabolised at 2 h, 25 µM [1]: 27%; metabolised at 2 h, 25 µM [3]: 55%; Free [10]: 8%; Free (Canis familiaris): 20% |
| C#CC[C@@H](C(=O)N[C@H](/C=C/C(=O)OC1CCCCCC1)C[C@@H]1CCNC1=O)n1cccc(NC(=O)c2cc(C)on2)c1=O | – | 47000 M⁻¹ s⁻¹ | – | – | – | – | – | – | EC50 (Enterovirus [11]): 812 nM |
| CC[C@@H](C(=O)N[C@H](/C=C/C(=O)OCC(C)(C)C)C[C@@H]1CCNC1=O)n1cccc(NC(=O)c2cc(C)on2)c1=O | 310 nM | 38200 M⁻¹ s⁻¹ | – | – | – | – | – | – | – |
| CCOC(=O)/C=C/[C@H](C[C@@H]1CCNC1=O)NC(=O)[C@H](Cc1ccc(F)c(F)c1)n1cccc(NC(=O)c2cc(C)on2)c1=O | 11 nM | – | 57% | 25 µg/mL (≈ 40.9 µM) | 1.4 h | 81% | – | 35 10e-6 cm s-1 | metabolised at 2 h, 25 µM [1]: 94% |
| CC[C@@H](C(=O)N[C@H](/C=C/C(=O)OC(C)(C)C)C[C@@H]1CCNC1=O)n1cccc(NC(=O)c2cc(C)on2)c1=O | 405 nM | 45100 M⁻¹ s⁻¹ | – | – | – | – | – | – | – |
| CC[C@@H](C(=O)N[C@H](/C=C/C(=O)OC(C)C)C[C@@H]1CCNC1=O)n1cccc(NC(=O)c2cc(C)on2)c1=O | – | 36000 M⁻¹ s⁻¹ | – | – | – | – | – | – | EC50 (Enterovirus [11]): 322 nM |
| Cc1cc(CCCOc2c(C)cc(-c3noc(C(F)(F)F)n3)cc2C)on1 [PLECONARIL] | 136 nM | – | – | – | – | – | – | – | – |
| C#CC[C@@H](C(=O)N[C@H](/C=C(\C)C(=O)OCC)C[C@@H]1CCNC1=O)n1cccc(NC(=O)c2cc(C)on2)c1=O | 1460 nM | 12500 M⁻¹ s⁻¹ | – | – | – | – | – | – | – |
| C#CC[C@@H](C(=O)N[C@H](/C=C/C(=O)OCC(C)(C)C)C[C@@H]1CCNC1=O)n1cccc(NC(=O)c2cc(C)on2)c1=O | 276 nM | 128000 M⁻¹ s⁻¹ | – | – | – | – | – | – | – |
| C#CC[C@@H](C(=O)N[C@H](/C=C/C(=O)OC(C)(C)C)C[C@@H]1CCNC1=O)n1cccc(NC(=O)c2cc(C)on2)c1=O | 361 nM | 60500 M⁻¹ s⁻¹ | – | – | – | – | – | – | – |
| CC[C@@H](C(=O)N[C@H](/C=C/C(=O)OC1CCCCCC1)C[C@@H]1CCNC1=O)n1cccc(NC(=O)c2cc(C)on2)c1=O | – | 15000 M⁻¹ s⁻¹ | – | – | – | – | – | – | – |
| C#CC[C@@H](C(=O)N[C@H](/C=C/C(=O)OC1CCC1)C[C@@H]1CCNC1=O)n1cccc(NC(=O)c2cc(C)on2)c1=O | 90 nM | 207000 M⁻¹ s⁻¹ | 53% | 25 µg/mL (≈ 45.5 µM) | 3.3 h | 52% | 73 nM | 14 10e-6 cm s-1 | – |
| CC[C@@H](C(=O)N[C@H](/C=C/C(=O)OC1CCCCC1)C[C@@H]1CCNC1=O)n1cccc(NC(=O)c2cc(C)on2)c1=O | – | 23000 M⁻¹ s⁻¹ | – | – | – | – | – | – | EC50 (Enterovirus [11]): 313 nM |
| C#CC[C@@H](C(=O)N[C@H](/C=C/C(=O)OCc1ccccc1)C[C@@H]1CCNC1=O)n1cccc(NC(=O)c2cc(C)on2)c1=O | 36 nM | 300000 M⁻¹ s⁻¹ | 67% | 22 µg/mL (≈ 37.6 µM) | 4.3 h | 52% | 563 nM | 18 10e-6 cm s-1 | concentration at 7 h [12]: 3 nM; metabolised at 2 h, 25 µM [1]: 51%; metabolised at 2 h, 25 µM [13]: 69%; metabolised at 2 h, 25 µM [3]: 61%; Free [10]: 13%; Free (Canis familiaris): 25% |
| CC[C@@H](C(=O)N[C@H](/C=C/C(=O)OC1CCC1)C[C@@H]1CCNC1=O)n1cccc(NC(=O)c2cc(C)on2)c1=O | 76 nM | 170000 M⁻¹ s⁻¹ | 46% | 192 µg/mL (≈ 356 µM) | 9.2 h | 49% | 222 nM | 10 10e-6 cm s-1 | Free [10]: 33%; Free (Canis familiaris): 42% |
| C#CC[C@@H](C(=O)N[C@H](/C=C/C(=O)OC1CCCC1)C[C@@H]1CCNC1=O)n1cccc(NC(=O)c2cc(C)on2)c1=O | 174 nM | 186000 M⁻¹ s⁻¹ | 76% | 15 µg/mL (≈ 26.6 µM) | 12.5 h | 59% | 160 nM | 36 10e-6 cm s-1 | Free [10]: 7%; Free (Canis familiaris): 20% |
| C#CC[C@@H](C(=O)N[C@H](/C=C/C(=O)OC(C)C)C[C@@H]1CCNC1=O)n1cccc(NC(=O)c2cc(C)on2)c1=O | – | 100000 M⁻¹ s⁻¹ | – | – | – | – | – | – | EC50 (Enterovirus [14]): 174 nM |
| C#CC[C@@H](C(=O)N[C@H](/C=C/C(=O)OCC)C[C@@H]1CCNC1=O)n1cccc(NC(=O)c2cc(C)on2)c1=O [IMOCITRELVIR] | 58 nM | 223000 M⁻¹ s⁻¹ | 45% | 377 µg/mL (≈ 720 µM) | 6.6 h | 40% | 248 nM | 6 10e-6 cm s-1 | concentration at 7 h [12]: 57 nM; metabolised at 2 h, 25 µM [1]: 85%; metabolised at 2 h, 25 µM [13]: 79%; metabolised at 0.5 h, 25 µM [15]: 55%; metabolised at 2 h, 25 µM [3]: 12%; Free [10]: 34%; Free (Canis familiaris): 54% |
| C#CC[C@@H](C(=O)N[C@H](/C=C/C(=O)OC1CCCCC1)C[C@@H]1CCNC1=O)n1cccc(NC(=O)c2cc(C)on2)c1=O | – | 34000 M⁻¹ s⁻¹ | – | – | – | – | – | – | EC50 (Enterovirus [11]): 406 nM |

From ChEMBL document CHEMBL1145131, “Structure-based design, synthesis, and biological evaluation of irreversible human rhinovirus 3C protease inhibitors. 8. Pharmacological optimization of orally bioavailable 2-pyridone-containing peptidomimetics” (J Med Chem, 2003)
